Source: PubChem (several laboratories)
ROMK mod: human ROMK K+ channel modulation, primary screen | P48048 | Tet-inducible ROMK, thallium flux fluorescence; actives lie on both sides | B-score at 10 µM | 130,000 compounds, 2% hits | AID 1918;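 active = signal ratio slope over the read window, or its plate-corrected B-score, at least 3 SD from the plate mean, either direction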;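 note: B-score of the F/F0 ratio slope over 7 to 12 s after thallium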
PMI act: increases human mannose-6-phosphate isomerase activity | P34949 | activation factor at 20 µM | purified human PMI, coupled resazurin fluorescence, 20 min; hits give high values; 1 = vehicle control, 0 substrate-free wells | 190,000 compounds, 0.005% hits;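 active = activation factor of 2 or more at 20 µM, relative to plate controls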
ABCG2 inh: human ABCG2 inhibition, ABCB1 as counter-screen | 190,000 compounds, 0.1% hits | AID 1325 | Q9UNQ0 | inhibition, % at 6.6 µM | IgMXP3 cells, JC-1 efflux, flow cytometry;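 active = inhibition above 80%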;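 note: 0% = DMSO and 100% = nicardipine control wells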
Target sequence (Q9UNQ0 whole entry, looked up): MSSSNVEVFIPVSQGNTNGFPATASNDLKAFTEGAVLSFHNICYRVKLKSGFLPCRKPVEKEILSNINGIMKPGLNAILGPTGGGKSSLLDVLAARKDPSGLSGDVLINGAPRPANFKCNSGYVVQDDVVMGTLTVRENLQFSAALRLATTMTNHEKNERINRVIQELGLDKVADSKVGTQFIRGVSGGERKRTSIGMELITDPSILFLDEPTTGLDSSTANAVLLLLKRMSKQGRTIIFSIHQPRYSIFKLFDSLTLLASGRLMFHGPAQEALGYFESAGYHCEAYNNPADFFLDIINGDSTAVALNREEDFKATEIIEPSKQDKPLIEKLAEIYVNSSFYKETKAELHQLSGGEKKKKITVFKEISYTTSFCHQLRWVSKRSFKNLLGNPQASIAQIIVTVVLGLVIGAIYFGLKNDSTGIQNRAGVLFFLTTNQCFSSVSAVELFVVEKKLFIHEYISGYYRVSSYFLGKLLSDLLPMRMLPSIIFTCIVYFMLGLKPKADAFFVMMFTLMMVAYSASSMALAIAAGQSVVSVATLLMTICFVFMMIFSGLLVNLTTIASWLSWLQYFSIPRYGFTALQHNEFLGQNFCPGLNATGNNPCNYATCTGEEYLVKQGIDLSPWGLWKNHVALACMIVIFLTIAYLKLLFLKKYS
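Incubation: cells with compound and JC-1, 10 min at 25 °C, rotating, no wash / Test system: IgMXP3 (ABCG2) plus far-red-tagged CCRF-Adr (ABCB1) cells / Compound dosing: one concentration, 6.6 µM final / Also added: JC-1 fluorescent substrate / Evaluation: efflux inhibition in percent versus controls / Detection: flow cytometry, 530 nm JC-1 signal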
Cl transport mod: modulates chloride dependent transport by human KCC2. Q9H2X9. KCC2 cells, thallium flux FluoZin-2 fluorescence. B-score of Tl+ flux slope (higher = more flux/activation; lower = inhibition) at 10 µM. 190,000 compounds, 2.2% hits. AID 1456;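 active = thallium flux slope and its plate-corrected score both differing from the plate sample mean at a set confidence after two filtering rounds, in either direction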;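 note: slope of fluorescence scaled to starting intensity during 10 to 20 s after thallium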
ABCB1 inh: inhibitors of human ABCB1 transporter, ABCG2 counter-screen; CCRF-Adr cells, JC-1 efflux, flow cytometry; AID 1326; inhibition, % at 6.6 µM; P08183; 190,000 compounds, 0.067% hits; in the data active = inhibition above about 40%;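 note: 0% = vehicle and 100% = reference inhibitor; higher value means more JC-1 retained so stronger ABCB1 efflux block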
PMI act satM6P: increases human PMI activity with near-saturating mannose 6-phosphate; activation factor at 20 µM; 190,000 compounds, 0.34% hits; coupled PMI enzyme assay, resazurin fluorescence, 20 min; hits give high values; 1 = untreated enzyme, 0 = substrate-free blank; P34949;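 active = activation factor of 2 or more at 20 µM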
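assay system = human phosphomannose isomerase with PGI, G6PDH, diaphorase coupling enzymes | quantity = 15 ng/mL PMI | incubation = enzyme reaction with compound 20 min at room temperature | medium = HEPES pH 7.4 buffer with MgCl2 and Tween-20 | compound dosing = one concentration, 20 µM, in 1% DMSO | measured by = Diaphorase-driven resazurin-to-resorufin fluorescence, excitation 544, emission 590 nm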
ROMK hit retest: retested hit modulating human ROMK potassium channel; shares compounds with ROMK mod; ROMK thallium flux, fluorescence ratio; hits give low values; normalized thallium flux (F/F0 slope) at 10 µM; 3,000 compounds, 54% hits;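 active = Flux at 10 µM at least 3 SD below or above vehicle control mean in one or both replicates; inconclusive = no clear call, values can overlap the other calls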
Numbers without * were called inactive; i = inactive; ? = inconclusive; . = not tested or not shown. Rows were chosen to be rich in hits. Some 3.3% of all compounds tested hit in one or more screens of this group.

SMILES	ROMK mod	PMI act	ABCG2 inh	Cl transport mod	ABCB1 inh	PMI act satM6P	ROMK hit retest
O=C(NCc1ccccc1)c1ccc(Br)cc1	-4.5*	1	9	0.23	1	1.1	?
Cc1ccc(NS(=O)(=O)c2ccc(OCC(=O)NCC3CCCO3)cc2)cc1 (configuration not stated)	0.15	1	8	.	0	1	.
Cc1cc(=O)oc2c3c4c(cc12)OCCN4CCC3	.	1.1	1	-1.4	0	0.8	.
O=C(Nc1cccc(-c2nc3ccccc3o2)c1)c1cccnc1	0.04	1	3	-0.45	1	1	.
O=C(Cc1csc(Nc2nc(=S)[nH]c3ccccc23)n1)NCc1cccc(Cl)c1	.	1.2	2	.	0	1.2	.
COc1cc(S(=O)(=O)N(C)C2CCCCC2)c(C)cc1C	-0.26	1	4	0.023	1	1	.
COc1cccc(CC(NC(C)=O)C(=O)NC2CCN(c3c(Cc4ccccc4)c(C)nc4ncnn34)CC2)c1 (configuration not stated)	-0.74	1	-13	0.00078	-2	1.1	0.093
COc1ccc(C(N)=S)cc1	0.24	0.9	-6	0.99	-1	1	.
CCN1/C(=C\c2ccc3cc(C)ccc3[n+]2CC)Sc2cc(C)c(C)cc21	-5*	0.5	36	0.11	5	0.9	0.047*
COC(=O)c1cc(C(=O)N2CCN(c3cccc(C)c3C)CC2)cc([N+](=O)[O-])c1	2.8*	1	5	-0.82	1	1	?
NC(=O)C(=CNc1nc(-c2ccc(Cl)c(Cl)c2)cs1)C(N)=O	.	.	.	1.5	.	.	.
CC1CCCCC1NC(=O)/C(C#N)=C/c1ccccc1F (configuration not stated)	-5.8*	1.1	1	0.12	0	1.1	0.043*
C/C(N)=C(/C#N)C(=O)COC(=O)Cc1coc2ccc3ccccc3c12	-0.17	1	0	.	0	0.9	.
Cc1ccc(/C=c2/sc3nnc(-c4ccccc4Cl)n3c2=O)o1	.	0.8	58	0.051	2	0.9	.
C=CCOC(=O)c1sc(NC(=O)c2ccc(OC)cc2)nc1C	-0.085	0.9	1	0.6	0	0.8	.
CCOc1ccc(S(=O)(=O)N(C)C)cc1-c1nc2c(C(C)(C)C)nn(C)c2c(=O)[nH]1	-1.8	1	11	.	2	1	.
CCOC(=O)C1CCN(C(=O)C2CCN(S(=O)(=O)c3cc(Cl)ccc3Cl)CC2)CC1	.	0.9	2	.	0	1	.
CCCN(CCC)C(=O)c1cc2c(=O)[nH]c3ccc(C)cc3c2s1	-4.2*	1	47	-1	12	1	0.073
Cc1nnc(N/N=C\c2ccc(-c3ccccc3[N+](=O)[O-])o2)n1N	-0.27	0.4	11	-1.4	1	0.4	.
Cc1ccc(NS(=O)(=O)c2ccc(-c3csc(C)n3)s2)c(C)c1	-11*	.	.	-0.12	.	.	0.074
CCOc1ccc(NC(=O)CN2CCN(CC(=O)c3ccc(OC)c(OC)c3)CC2)cc1	-0.083	1.4	0	1	0	1.9	.
O=C(NC(=S)NCCN1CCOCC1)c1ccc(F)cc1	0.92	1	1	-0.25	0	1	.
CNC(=O)NC(=O)COC(=O)/C=C/c1cccc(Br)c1	-0.24	0.9	1	0.76	0	1	.
COc1ccc(N=Cc2c(O)c3ccccc3n2C(C)=O)cc1	.	.	.	i	.	.	0.033*
COc1cccc(-c2nc(SCC(=O)Nc3nc(-c4ccccc4)c(C)s3)[nH]c(=O)c2C#N)c1	.	0.9	-13	-3	-2	1	.
SMILES	ROMK mod	PMI act	ABCG2 inh	Cl transport mod	ABCB1 inh	PMI act satM6P	ROMK hit retest
Cc1nc2sc(C(c3ccc(F)cc3)N3CCN(C(=O)c4ccco4)CC3)c(O)n2n1 (configuration not stated)	.	1	4	0.13	0	1	.
CCCC(=O)Nc1nc(C)c(-c2csc(Nc3ccccc3C)n2)s1	-15*	0.7	0	-0.93	0	0.6	?
O=C1/C(=C/c2cccnc2)SC(=S)N1CC1CCCO1 (configuration not stated)	-4*	0.9	1	0.3	0	0.8	?
O=C(C1CCCN(S(=O)(=O)c2cccc3cccnc23)C1)N1CCN(c2ccc(F)cc2)CC1 (configuration not stated)	.	0.9	0	.	-1	0.9	0.071
CCn1c2ccccc2c2cc(CNCc3ccc(OC)cc3OC)ccc21	-5.1*	0.9	2	0.41	1	1	0.046*
COc1ccc(-c2c[n+](CC(=O)OC3CC(C)CCC3C(C)C)c3n2CCC3)cc1 (configuration not stated)	.	1	-5	-0.023	0	1	0.051*
COc1cccc2sc(Nc3nnc(-c4ccc(F)cc4)o3)nc12	.	0.9	-5	.	-3	1	0.17*
Cc1ccc(N(CN2CCCC2=O)C(=O)c2ccc(C)c(C)c2)cc1	-0.0083	0.9	7	.	6	0.9	.
O=C(c1ccc([N+](=O)[O-])cc1[N+](=O)[O-])n1cnc2ccccc21	-1.4	1.2	4	-0.71	1	0.9	.
Brc1ccc(-c2ccc(/C=N/Nc3nc(N4CCOCC4)nc(N4CCOCC4)n3)o2)cc1	0.11	1	5	-0.21	1	0.9	0.075
c1ccc(OCCn2cnc3ccccc32)cc1	-2.2*	0.9	2	.	0	0.9	0.067*
CN(C)/C=N/c1c(C#N)cnn1-c1ncnc2sc(-c3ccccc3)cc12	.	1	7	-1.5	1	1	0.063*
Cc1ccc(-n2cc(CN3CCC(CO)(Cc4cccc(C(F)(F)F)c4)CC3)cn2)cc1	-2.5	0.9	5	0.48	3	0.9	.
Cc1nn(-c2ccccc2)c(N2CCCC2)c1/C=C1\N=C(c2ccc(F)cc2)OC1=O	-1.5*	1	0	-0.076	1	1.1	0.066*
CCOC(=O)C1=C(C)NC(C)=C(C(=O)OCC)C1c1cccs1	.	0.8	21	-1	1	0.9	.
Clc1cc(Br)ccc1OCCCNCc1ccccc1	-4.3*	1.2	16	-1.3	7	1.1	0.059*
COc1ccc2c(c1)c(C(O)CN1CCC(Cc3ccccc3)CC1)c(C)n2C (configuration not stated)	.	1	4	0.032	2	1	0.058*
